The record followed here is ChEMBL document CHEMBL3853263, “Effect of intercalator and Lewis acid-base branched peptide complex formation: boosting affinity towards HIV-1 RRE RNA” (Medchemcomm, 2016).

What is called Kd is the free concentration of one partner at which half of the binding sites on the other are occupied at equilibrium, for simple one-to-one binding. Broadly, the inhibition is the change of the read-out against control, counted positive when it falls. Broadly, the IC50 is the concentration at which inhibition is half-maximal.

Active and inactive are the calls of the source. The calls are words filed in the database; no cut-off is given here. Numbered stars: 1 amine (or outer) side, 2 acyl side, 3 side chain; on linkers, the order of the positions; unused ones are H or OH. Side chains are listed from the residue outwards. Peptide text beside a SMILES is read from it. * marks the point of attachment. Benzoyl(4-B(OH)2) = O=C(c1ccc(B(O)O)cc1)*; Acridin9yl = c1ccc2c(*)c3ccccc3nc2c1; εLys = N[C@@H](CCCCN[*:1])C(=O)[*:2]; Suc = O=C(CCC(=O)[*:2])[*:1]

A short description of data set [1]: Binding affinity to HIV1 wild type [32P]-labeled RRE-2B RNA after 4 hrs by electrophoretic mobility shift assay. Further details: species or system Human immunodeficiency virus 1. A digest of the protocol: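 5'-³²P RRE-IIB (4 nM in 2x phosphate buffer, pH 7.0) is refolded at 95 °C for 3 min, then rt for 20 min. It is mixed 1:1 with peptide in water (final 0.001–10 µM) for 4 h at rt. Complexes are resolved by 10% native PAGE at 4 °C. Kd is the 50%-binding concentration from a sigmoidal fit of % RNA bound vs log[peptide]. Triplicates.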
For orientation: Mobility shift assays separate free from complexed probe on a gel.

Data set [2] is described as follows: Cytotoxicity against human U87 cells transfected with CD4/CXCR4 assessed as decrease in cell viability up to 100 uM after 24 hrs by MTT assay. Type of data set: toxicity, cell-based. The following applies: u-87mg atcc. The procedure, abridged: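 U87 CXCR4 cells are seeded at 1 x 10⁴/well and incubated overnight at 37 °C in 5% CO₂. They are treated with 100, 50 or 10 µM (final) compound for 24 h. Tetrazolium dye is added for 4 h, then solubilization/stop solution for 1 h. A570 is read and normalized to untreated cells set at 1.0.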
(Tetrazolium dyes change colour on reduction, which living cells bring about.)

For data set [3], the system named is Human immunodeficiency virus 1. In words: Antiviral activity against HIV1 NL4-3 infected in human U87 cells transfected with CD4/CXCR4 assessed as inhibition of viral replication at 100 uM preincubated for 1 hr followed by viral infection for 24 hrs and subsequent compound wash out and addition of additional compound measured at 72 hrs post infection by p24 assay. Type of data set: functional, cell-based. The following applies: U-87MG ATCC. A digest of the protocol: (§1)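 U87-CD4/CXCR4 cells are seeded at 1 x 10⁴/well and left to adhere overnight. Compounds come from 1 mM stocks in water, diluted in RPMI. Cells are pretreated for 1 h, then infected with NL4-3 (CXCR4-tropic) at MOI 0.01 for 24 h. Cells are PBS-washed and given fresh medium with more compound. p24 is quantified in supernatant at 72 h post-infection.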

Data set [4] has as its system Human immunodeficiency virus 1. In words: Antiviral activity against HIV1 NL4-3 infected in human U87 cells transfected with CD4/CXCR4 assessed as inhibition of viral replication preincubated for 1 hr followed by viral infection for 24 hrs and subsequent compound wash out and addition of additional compound measured at 72 hrs post infection by p24 assay. Type of data set: functional, cell-based, U-87MG ATCC. A digest of the protocol:
as §1

Data set [5] deals with Human immunodeficiency virus 1. In words: Antiviral activity against HIV1 NL4-3 infected in human U87 cells transfected with CD4/CXCR4 assessed as inhibition of viral replication at 40 uM preincubated for 1 hr followed by viral infection for 24 hrs and subsequent compound wash out and addition of additional compound measured at 72 hrs post infection by p24 assay relative to control. The format is functional, U-87MG ATCC. The following applies: Human immunodeficiency virus 1, NL4-3, U-87 MG. A digest of the protocol: as §1

Data set [6] in a line: Cytotoxicity against HIV1 NL4-3 infected human U87 cells transfected with CD4/CXCR4 assessed as decrease in cell viability at 20 to 80 uM after 72 hrs by MTT assay. Type of data set: toxicity, cell-based. The conditions noted are these: u-87mg atcc.
In data set [7] the test system is Human immunodeficiency virus 1. In words: Binding affinity to HIV1 wild type [32P]-labeled RRE-2B RNA assessed as protection of RNA from RNase T1-induced cleavage by footprinting method. A digest of the protocol: (§2)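 5'-³²P RRE-IIB (10 nM) plus unlabeled RRE-IIB (200 nM) is heated to 95 °C for 3 min and snap-cooled. It is incubated with peptide on ice for 4 h in 10 mM Tris pH 7, 100 mM KCl, 10 mM MgCl₂. Digestion is on ice for 1 h, with RNase T1 at 1 U or RNase A at 20 ng. Cleavage is stopped by precipitation, run on 12% PAGE with 7.5 M urea, and read by autoradiography.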

For data set [8], the system named is Human immunodeficiency virus 1. In words: Binding affinity to HIV1 wild type [32P]-labeled RRE-2B RNA assessed as protection of RNA from RNase A-induced cleavage at 0.2 to 20 uM by footprinting method. The procedure, abridged:
as §2

For data set [9], the system named is Human immunodeficiency virus 1. In words: Binding affinity to HIV1 wild type 2-aminopurine-labeled RRE-2B RNA assessed as 1:1 binding stoichiometry between compound and RNA at 0.25 to 4 molar ratio of compound/RNA by Job plot method.
A short description of data set [10]: Binding affinity to HIV1 HXB3 RRE66 RNA. Details: species or system Human immunodeficiency virus 1.
Data set [11] in a line: Binding affinity to HIV1 wild type [32P]-labeled RRE-2B RNA after 30 mins by electrophoretic mobility shift assay. Further details: species or system Human immunodeficiency virus 1.

As for `CC(C)C[C@H](NC(=O)[C@H](CCCCN)NC(=O)[C@H](CCCCNC(=O)[C@H](CCCCN)NC(=O)[C@H](CCCCN)NC(=O)[C@@H](N)CCCCNc1c2ccccc2nc2ccccc12)NC(=O)[C@H](CCCCN)NC(=O)[C@H](CCCCN)NC(=O)[C@@H](N)CCCCNc1c2ccccc2nc2ccccc12)C(=O)N[C@@H](CCCCNC(=O)c1ccc(B(O)O)cc1)C(=O)N[C@@H](Cc1ccc(O)cc1)C(N)=O` (H-K(Acridin9yl)KKK([Lys-Lys-εLys-Acridin9yl])KLK(Benzoyl(4-B(OH)2))Y-NH2), in [1], the Kd is 60 nM. For the same compound, the Activity result is “Non-Toxic” in data set [2], “Non-Toxic” in data set [6] and “Dose-dependent effect” in data set [7]. For the same compound, in data set [3], the inhibition entry was “Active”. The IC50 in [4] (Human immunodeficiency virus 1, NL4-3, U-87 MG) was determined as 10100 nM. In addition, the inhibition result in [4] (U-87MG ATCC) is “Dose-dependent effect”. In [5], the inhibition at 40 µM came to 90%. Further, the outcome in data set [8] and in data set [9] was Active.

`NCC1O[C@H](O[C@H]2[C@@H](O)[C@H](O[C@@H]3[C@@H](O)[C@H](N)C[C@H](N)[C@H]3O[C@H]3O[C@H](CN)[C@@H](O)[C@H](O)[C@H]3N)O[C@@H]2CNc2c3ccccc3nc3ccccc23)[C@H](N)[C@@H](O)[C@@H]1O` (some centres not stated) showed a Kd in data set [10] of 2.4 nM.

In the case of `C[C@H](NC(=O)[C@H](C)NC(=O)[C@H](C)NC(=O)[C@H](CCCNC(=N)N)NC(=O)[C@H](CCC(N)=O)NC(=O)[C@H](CCCNC(=N)N)NC(=O)[C@H](CCC(=O)O)NC(=O)[C@H](CCCNC(=N)N)NC(=O)[C@H](Cc1c[nH]c2ccccc12)NC(=O)[C@H](CCCNC(=N)N)NC(=O)[C@H](CCCNC(=N)N)NC(=O)[C@H](CCCNC(=N)N)NC(=O)[C@H](CCCNC(=N)N)NC(=O)[C@H](CC(N)=O)NC(=O)[C@H](CCCNC(=N)N)NC(=O)[C@H](CCCNC(=N)N)NC(=O)[C@H](C)NC(=O)[C@H](CCC(N)=O)NC(=O)[C@H](CCCNC(=N)N)NC(=O)[C@@H](NC(=O)CCC(=O)O)[C@@H](C)O)C(=O)N[C@@H](C)C(=O)N[C@@H](CCCNC(=N)N)C(=O)O` (Suc-TRQARRNRRRRWRERQRAAAAR-OH), the Kd in data set [11] is 100 nM.
